Experimental data as given in ChEMBL document CHEMBL5661972, “In vitro biological activity of a novel small-molecule inhibitor of polo-like kinase 1” (Mol Cancer Ther, 2007).
The source made the active and inactive calls. The calls are words filed in the database; no cut-off is given here.

Columns and labels:
[1] = biological target: Serine/threonine-protein kinase PLK3 (Homo sapiens, UniProt Q9H4B4); test: Inhibition of human PLK3 expressed in baculovirus infected in Trichoplusia ni cells using Biotin-Ahx-SFNDTLDFD as substrate in presence of ATP by TopCount scintillation proximity assay; parameters: species or system Trichoplusia ni cell
In short: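 Full-length PLK3 (5 nmol/L) from baculovirus-infected Trichoplusia ni cells in 25 mmol/L HEPES pH 7.2, 15 mmol/L MgCl2, 1 μmol/L ATP with [γ-33P]ATP, 1 μmol/L biotinylated peptide, BSA, DTT. Incubated 1–1.5 h at 22°C in the linear range. Stopped with EDTA plus streptavidin SPA beads, then counted or imaged. Signal above EDTA background taken as percent inhibition versus DMSO wells.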

[2] = biological target: Vascular endothelial growth factor receptor 2 (Homo sapiens, UniProt P35968); test: Inhibition of VEGFR2 (unknown origin)
[3] = biological target: Mitogen-activated protein kinase 11 (Homo sapiens, UniProt Q15759); test: Inhibition of p38beta (unknown origin)
BT-474 = test: Antiproliferative activity against human BT-474 cells assessed as inhibition of cell growth; assay type: functional, cell-based
HeLa [4] = test: Antiproliferative activity against human HeLa cells assessed as inhibition of cell growth; assay type: functional, cell-based
MES-SA = test: Antiproliferative activity against human MES-SA cells assessed as inhibition of cell growth; assay type: functional, cell-based
In short: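 Cells grown 3 days in 96-well plates, seeded so vehicle controls stay in log growth (MES-SA/DX5 7,000, MES-SA 6,000, HDF 5,000 per well). Exposed to 3-fold dilutions, 30–0.00152 μmol/L, in medium with 5% FBS, 50 μg/mL gentamicin and 0.3% (v/v) DMSO. HDF medium was low-glucose DMEM; MES-SA lines used McCoy's 5A.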

[5] = Selectivity ratio of IC50 for cytotoxicity against human HDF cells to IC50 for antiproliferative activity against human A549 cells; assay type: toxicity, cell-based; settings: HDF cells versus A549 cells, read-out: Ratio IC50
[6] = Selectivity ratio of IC50 for cytotoxicity against human HDF cells to IC50 for antiproliferative activity against human MCF7 cells; assay type: toxicity, cell-based; settings: HDF cells versus MCF7 cells, read-out: Ratio IC50
HeLa [7] = test: Inhibition of p53-PLK1 in human HeLa cells assessed as inhibition of p53 phosphorylation at Ser15 residue by Western blotting analysis; assay type: cell-based; settings: dose 0.0015-30 µM
In short: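 HeLa cells with tet-inducible p53-PLK1 fusion induced overnight with 125 ng/mL doxycycline, then treated 6 h with 3-fold dilutions (30–0.00152 μmol/L). Lysates resolved on 4–12% Bis-Tris gels, transferred to nitrocellulose, probed for phospho-Ser15 p53 or total p53.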

NHDF [8] = test: Induction of cell cycle arrest in human HDF cells assessed as accumulation of cells at S phase at 1 micromol/L incubated for 24 hrs by propidium iodide staining based flow cytometry analysis (reference value: 13.2 %); assay type: toxicity; settings: 1 µM, dose 1 µmol/L
In short: (§1)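 Cells seeded in six-well plates at densities that keep them in log growth (HDF 120,000, 60,000 or 30,000; H460 100,000, 50,000 or 25,000 per well for 24, 48 or 72 h). Treated with 1 or 3 μmol/L. Floating and adherent cells collected, ethanol-fixed, permeabilized with Triton X-100 and stained with propidium iodide. DNA content read by flow cytometry as % singlet cells.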

NHDF [9] = test: Induction of cell cycle arrest in human HDF cells assessed as accumulation of cells at G2-M phase at 1 micromol/L incubated for 24 hrs by propidium iodide staining based flow cytometry analysis (reference value: 22.6 %); assay type: toxicity; settings: 1 µM, dose 1 µmol/L; in short: as §1
NHDF [10] = test: Induction of cell cycle arrest in human HDF cells assessed as accumulation of cells at G2-M phase at 3 micromol/L incubated for 24 hrs by propidium iodide staining based flow cytometry analysis (reference value: 22.6 %); assay type: toxicity; settings: 3 µM, dose 3 µmol/L; in short: as §1
NHDF [11] = test: Induction of cell cycle arrest in human HDF cells assessed as accumulation of cells at >4N phase at 3 micromol/L incubated for 24 hrs by propidium iodide staining based flow cytometry analysis (reference value: 2.4 %); assay type: toxicity; settings: 3 µM, dose 3 µmol/L; in short: as §1
NHDF [12] = test: Induction of cell cycle arrest in human HDF cells assessed as accumulation of cells at G1 phase at 1 micromol/L incubated for 48 hrs by propidium iodide staining based flow cytometry analysis (reference value: 72.8 %); assay type: toxicity; settings: 1 µM, dose 1 µmol/L; in short: as §1
NHDF [13] = test: Induction of cell cycle arrest in human HDF cells assessed as accumulation of cells at G2-M phase at 3 micromol/L incubated for 48 hrs by propidium iodide staining based flow cytometry analysis (reference value: 14.3 %); assay type: toxicity; settings: 3 µM, dose 3 µmol/L; in short: as §1
NHDF [14] = test: Induction of cell cycle arrest in human HDF cells assessed as accumulation of cells at Sub-2N phase at 1 micromol/L incubated for 72 hrs by propidium iodide staining based flow cytometry analysis (reference value: 0.7 %); assay type: toxicity; settings: 1 µM, dose 1 µmol/L; in short: as §1
NCI-H460 [15] = test: Induction of cell cycle arrest in human NCI-H460 cells assessed as accumulation of cells at G1 phase at 3 micromol/L incubated for 24 hrs by propidium iodide staining based flow cytometry analysis (reference value: 45.5 %); assay type: functional; settings: dose 3 µmol/L, at 3 µM; in short: as §1
NCI-H460 [16] = test: Induction of cell cycle arrest in human NCI-H460 cells assessed as accumulation of cells at G2-M phase at 3 micromol/L incubated for 24 hrs by propidium iodide staining based flow cytometry analysis (reference value: 19.8 %); assay type: functional; settings: dose 3 µmol/L, at 3 µM
NCI-H460 [17] = test: Induction of cell cycle arrest in human NCI-H460 cells assessed as accumulation of cells at Sub-2N phase at 1 micromol/L incubated for 24 hrs by propidium iodide staining based flow cytometry analysis (reference value: 4.0 %); assay type: functional; settings: dose 1 µmol/L, at 1 µM
NCI-H460 [18] = test: Induction of cell cycle arrest in human NCI-H460 cells assessed as accumulation of cells at S phase at 1 micromol/L incubated for 48 hrs by propidium iodide staining based flow cytometry analysis (reference value: 18.5 %); assay type: functional; settings: dose 1 µmol/L, at 1 µM
NCI-H460 [19] = test: Induction of cell cycle arrest in human NCI-H460 cells assessed as accumulation of cells at G2-M phase at 3 micromol/L incubated for 48 hrs by propidium iodide staining based flow cytometry analysis (reference value: 22.5 %); assay type: functional; settings: dose 3 µmol/L, at 3 µM
NCI-H460 [20] = test: Induction of apoptosis in human NCI-H460 cells assessed as increase in caspase-3 activity at 5 micromol/L measured after 46 hrs using AcDEVD-[…] fluorogenic peptide as substrate by plate reader analysis; assay type: functional, cell-based; settings: dose 5.0 µmol/L
In short: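 H460 cells seeded at 320,000 per well in six-well plates and given 5 μmol/L for 7 to 72 h. Lysates made in Tris/phosphate buffer, pH 7.5, with Triton X-100. Cleavage of Ac-DEVD-[…] measured by fluorescence, excitation 380 nm, emission 420–460 nm.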

Serine/threonine-protein kinase PLK3, sequence (Q9H4B4 whole entry): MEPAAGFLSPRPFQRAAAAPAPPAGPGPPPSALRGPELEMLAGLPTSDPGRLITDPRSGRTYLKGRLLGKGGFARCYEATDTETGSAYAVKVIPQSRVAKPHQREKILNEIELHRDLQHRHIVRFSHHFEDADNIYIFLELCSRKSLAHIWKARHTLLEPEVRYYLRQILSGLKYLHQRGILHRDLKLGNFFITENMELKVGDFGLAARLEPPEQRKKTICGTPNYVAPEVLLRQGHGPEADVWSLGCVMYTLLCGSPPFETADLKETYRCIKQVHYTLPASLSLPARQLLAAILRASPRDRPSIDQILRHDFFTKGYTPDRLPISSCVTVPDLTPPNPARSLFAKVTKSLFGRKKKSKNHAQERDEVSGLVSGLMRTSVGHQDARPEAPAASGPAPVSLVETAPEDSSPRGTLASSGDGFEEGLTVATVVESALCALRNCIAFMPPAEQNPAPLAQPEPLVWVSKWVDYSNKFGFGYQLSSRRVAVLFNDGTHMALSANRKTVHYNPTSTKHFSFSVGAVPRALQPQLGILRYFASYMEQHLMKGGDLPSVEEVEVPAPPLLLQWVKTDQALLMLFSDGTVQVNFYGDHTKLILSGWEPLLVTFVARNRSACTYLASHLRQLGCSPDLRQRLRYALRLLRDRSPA
Mitogen-activated protein kinase 11, sequence (Q15759 whole entry): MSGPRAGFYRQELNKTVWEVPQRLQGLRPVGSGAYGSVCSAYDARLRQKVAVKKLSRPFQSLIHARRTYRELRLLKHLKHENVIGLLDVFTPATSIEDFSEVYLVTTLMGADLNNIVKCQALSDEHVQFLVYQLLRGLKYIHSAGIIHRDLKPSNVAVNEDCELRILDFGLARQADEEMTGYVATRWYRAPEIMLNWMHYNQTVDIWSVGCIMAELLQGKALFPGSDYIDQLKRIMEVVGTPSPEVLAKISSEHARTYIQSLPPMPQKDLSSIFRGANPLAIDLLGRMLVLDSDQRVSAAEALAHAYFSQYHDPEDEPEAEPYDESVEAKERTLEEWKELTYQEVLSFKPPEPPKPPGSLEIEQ
Vascular endothelial growth factor receptor 2, sequence (P35968 whole entry): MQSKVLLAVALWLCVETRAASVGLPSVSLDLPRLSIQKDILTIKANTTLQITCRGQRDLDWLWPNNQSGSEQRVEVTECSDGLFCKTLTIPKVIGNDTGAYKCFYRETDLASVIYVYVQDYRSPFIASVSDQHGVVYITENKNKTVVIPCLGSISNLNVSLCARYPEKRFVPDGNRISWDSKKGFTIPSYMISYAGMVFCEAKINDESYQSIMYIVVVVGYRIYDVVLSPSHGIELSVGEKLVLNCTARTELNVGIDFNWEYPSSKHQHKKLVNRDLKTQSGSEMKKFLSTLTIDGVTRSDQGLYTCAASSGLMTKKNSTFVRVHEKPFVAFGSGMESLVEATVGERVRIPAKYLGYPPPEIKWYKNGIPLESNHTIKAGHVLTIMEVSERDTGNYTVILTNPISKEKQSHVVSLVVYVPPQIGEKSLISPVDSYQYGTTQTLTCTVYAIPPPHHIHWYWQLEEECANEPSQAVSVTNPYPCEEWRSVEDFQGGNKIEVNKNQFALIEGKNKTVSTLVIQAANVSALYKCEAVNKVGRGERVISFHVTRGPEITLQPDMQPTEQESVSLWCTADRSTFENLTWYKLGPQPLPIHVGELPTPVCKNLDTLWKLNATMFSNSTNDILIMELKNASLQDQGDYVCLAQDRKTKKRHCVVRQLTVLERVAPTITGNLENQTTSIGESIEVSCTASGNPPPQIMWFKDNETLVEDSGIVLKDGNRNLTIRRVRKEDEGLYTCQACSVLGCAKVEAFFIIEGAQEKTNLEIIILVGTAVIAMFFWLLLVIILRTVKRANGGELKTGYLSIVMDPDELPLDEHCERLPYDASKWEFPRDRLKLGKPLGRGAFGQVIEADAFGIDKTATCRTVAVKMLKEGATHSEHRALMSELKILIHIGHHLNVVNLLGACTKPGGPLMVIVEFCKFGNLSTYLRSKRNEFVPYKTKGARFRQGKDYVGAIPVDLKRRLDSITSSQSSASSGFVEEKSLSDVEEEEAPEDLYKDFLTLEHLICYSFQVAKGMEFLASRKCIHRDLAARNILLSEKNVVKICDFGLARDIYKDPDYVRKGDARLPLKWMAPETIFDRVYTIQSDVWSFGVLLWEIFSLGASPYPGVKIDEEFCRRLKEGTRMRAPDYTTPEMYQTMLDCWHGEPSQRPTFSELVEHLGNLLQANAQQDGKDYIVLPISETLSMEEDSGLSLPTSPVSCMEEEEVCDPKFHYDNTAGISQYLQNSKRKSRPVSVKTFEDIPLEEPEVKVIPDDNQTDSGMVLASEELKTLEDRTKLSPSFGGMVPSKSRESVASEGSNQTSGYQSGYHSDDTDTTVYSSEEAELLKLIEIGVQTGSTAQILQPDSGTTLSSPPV

**Q.** What does the source list for `COc1cc2ncn(-c3cc(OCc4ccccc4C(F)(F)F)c(C(N)=O)s3)c2cc1OC` [GW843682X]?
**A.** IC50 [1]: 0.0091 µM; IC50 [2]: 0.36 µM; IC50 [3]: > 10 µM; IC50 (BT-474): 0.57 µM; IC50 (HeLa [4]): 0.11 µM; IC50 (MES-SA): 0.21 µM; selectivity ratio [5]: > 10; selectivity ratio [6]: > 10; inhibition (HeLa [7]): Dose-Dependent Effect; Activity (NHDF [8]): 10.2%; Activity (NHDF [9]): 27.6%; Activity (NHDF [10]): 65.6%; Activity (NHDF [11]): 6%; Activity (NHDF [12]): 55.3%; Activity (NHDF [13]): 61.2%; Activity (NHDF [14]): 1.3%; Activity (NCI-H460 [15]): 7.8%; Activity (NCI-H460 [16]): 37.7%; Activity (NCI-H460 [17]): 11.6%; Activity (NCI-H460 [18]): 24.3%; Activity (NCI-H460 [19]): 14.4%; Activity (NCI-H460 [20]): Active
